Data published in ChEMBL document CHEMBL1795270, “Synthesis and biological evaluation of a novel human stem/progenitor cells proliferation activator: 4-(4-(5-mercapto-1,3,4-oxadiazol-2-yl)phenyl) thiosemicarbazide (Stemazole)” (Eur J Med Chem, 2011).
Activity calls are given as the source filed them. The calls are words filed in the database; no cut-off is given here.

Columns and labels:
[1] = Solubility of the compound in DMSO; assay type: physicochemical
[2] = Inhibition of human HSC proliferation after 4 days by luminescent cell viability assay; conditions: 96 h
Summary of the method: (§1)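 Sixth-passage HSCs (kept as neurospheres in DMEM/F12 with bFGF, EGF, B27) plated at 1×10^3 cells/well in basic medium, left 24 h, then given serial dilutions for 4 days. DMSO as negative control, bFGF as positive control. Read-out by CellTiter-Glo: reagent added to the cells, 10 min at ambient temperature, then luminescence read. Values relative to DMSO (100%). At least triplicate, repeated three times, mean ± SD.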

[3] = Cytotoxicity against human HSC assessed as axonal growth or adipose drop appearance 13.8 to 40.2 uM up to 6 days by phase contrast microscopy; conditions: 144 h
Summary of the method: (§2)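 Phase-contrast microscope images of HSCs treated with various concentrations, DMSO or bFGF, taken at 2, 4 and 6 days. Scored by morphology, including signs of differentiation such as axonal growth or adipose drop appearance.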

[4] = Cytotoxicity against human HSC after 4 days at 100 uM by luminescent cell viability assay; conditions: 96 h; summary of the method: as §1
Homo sapiens [5] = organism: Homo sapiens; test: Induction of human HSC proliferation under serum free condition at 5 to 40 uM by cell counting and luminescent cell viability assay; assay type: functional; conditions: TDE = time-dependent effect
Summary of the method: (§3)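 HSCs kept serum-free without bFGF, seeded at 1×10^3 cells/well, then given a range of concentrations for 2, 4 and 6 days. Read at each time point by phase-contrast imaging, cell counting (three pictures per group, haemocytometer) and CellTiter-Glo luminescence. DMSO as negative control, bFGF as positive control. Mean ± SD.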

Homo sapiens [6] = organism: Homo sapiens; test: Induction of human HSC proliferation under serum free condition after 4 days by cell counting and luminescent cell viability assay; assay type: functional; summary of the method: as §3
[7] = Induction of human HSC proliferation assessed as population doubling time at 41.6 uM by cell counting and luminescent cell viability assay (reference value: 73.6 hrs); assay type: functional
Homo sapiens [8] = organism: Homo sapiens; test: Induction of human CSC proliferation after 4 days by luminescent cell viability assay; assay type: functional
Summary of the method: (§4)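 Third-passage CSCs (maintained in IMDM with 10% FBS and 2-mercaptoethanol) plated at 1×10^3 cells/well in basic medium, left 24 h, then treated for 4 days. DMSO as negative control. Viability read by CellTiter-Glo luminescence after 10 min at ambient temperature. At least triplicate, repeated three times, mean ± SD.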

[9] = Cytotoxicity against human HSC assessed as morphological changes 13.8 to 40.2 uM up to 6 days by phase contrast microscopy; conditions: 144 h; summary of the method: as §2
Homo sapiens [10] = organism: Homo sapiens; test: Induction of human PSC proliferation after 4 days by luminescent cell viability assay; assay type: functional
Summary of the method: as §4, with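 “Sixth-passage PSCs (expanded” for “Third-passage CSCs (maintained”, “DMEM/F12, 7.33 mM glucose,” for “IMDM”, “20 ng/mL bFGF)” for “2-mercaptoethanol)”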

[11] = Induction of human HSC proliferation after 4 days by luminescent cell viability assay; assay type: functional; summary of the method: as §1
Homo sapiens [12] = organism: Homo sapiens; test: Induction of human HSC proliferation assessed as fold increase after 6 days by direct phase contrast microscopy; assay type: functional; summary of the method: as §3
[13] = Homo sapiens, 96 h, read-out: EC50

CNNC(=S)Nc1ccc(-c2nnc(S)o2)cc1
solubility [1]: soluble

S=C(NNc1ccc(Cl)cc1)Nc1ccc(-c2nnc(S)o2)cc1
solubility [1]: soluble | IC50 [2]: 3.2 µM

NNC(=S)Nc1ccc(-c2nnc(S)o2)cc1 [STEMAZOLE]
Activity [3]: Non-toxic | Activity [4]: Non-toxic | Activity (Homo sapiens [5]): tde | Activity (Homo sapiens [6]): Dose-dependent effect | Time [7]: 48.5 h | Activity (Homo sapiens [8]): Active | Activity [9]: Non-toxic | solubility [1]: soluble | Activity (Homo sapiens [10]): Active | EC50 [11, 13]: 7.5 µM | fold change (FC) (Homo sapiens [12]): 3

S=C(NNCc1ccccc1)Nc1ccc(-c2nnc(S)o2)cc1
solubility [1]: soluble | EC50 [11]: Not Active

S=C(NNc1ccccc1)Nc1ccc(-c2nnc(S)o2)cc1
solubility [1]: soluble | IC50 [2]: 8.3 µM

NNC(=S)Nc1ccc(-c2nnc(S)o2)cc1Br
Activity [4]: Toxic | solubility [1]: soluble | EC50 [11, 13]: 10 µM

COc1ccc(NNC(=S)Nc2ccc(-c3nnc(S)o3)cc2)cc1
solubility [1]: soluble | IC50 [2]: 42.7 µM
